Measured values reported in ChEMBL document CHEMBL1134104, “Novel alkylpolyamine analogues that possess both antitrypanosomal and antimicrosporidial activity” (Bioorg Med Chem Lett, 2001).

Key:
[1] = system: Encephalitozoon cuniculi; assay: In vitro growth inhibitory activity against Encephalitozoon cuniculi grown on RK-13 cells infected as a monolayer at concentration of 100 uM; assay type: functional
How it was run: (§1)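 RK-13 monolayers were infected with E. cuniculi, with 50–80% of control cells infected. Compound was added to duplicate wells for 7 days, and drug-containing medium was replaced on days 3 and 6. On day 8, cells were fixed overnight, Giemsa-stained and counted by inverted microscope at 400× in five confluent fields (240 cells/field). Percentage of infected cells was compared with untreated controls. Values came from three to five growth curves.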

[2] = system: Trypanosoma brucei; assay: In vitro growth inhibitory activity against Trypanosoma brucei strain K243 (As-10-3); assay type: functional, organism-based
[3] = system: Trypanosoma brucei; assay: In vitro growth inhibitory activity against Trypanosoma brucei strain K243; assay type: functional, organism-based
[4] = system: Trypanosoma brucei; assay: In vitro growth inhibitory activity against Trypanosoma brucei strain K269; assay type: functional, organism-based
[5] = system: Trypanosoma brucei; assay: In vitro growth inhibitory activity against Trypanosoma brucei strain LAB110; assay type: functional, organism-based
[6] = system: Encephalitozoon cuniculi; assay: In vitro growth inhibitory activity against Encephalitozoon cuniculi grown on RK-13 cells infected as a monolayer at concentration of 500 uM; assay type: functional; how it was run: as §1
[7] = system: Encephalitozoon cuniculi; assay: In vitro growth inhibitory activity against Encephalitozoon cuniculi grown on RK-13 cells infected as a monolayer at concentration of 50 uM; assay type: functional; how it was run: as §1
[8] = system: Encephalitozoon cuniculi; assay: In vitro growth inhibitory activity against Encephalitozoon cuniculi grown on RK-13 cells infected as a monolayer; assay type: functional, organism-based; how it was run: as §1
[9] = system: Encephalitozoon cuniculi; assay: In vitro growth inhibitory activity against Encephalitozoon cuniculi grown on RK-13 cells infected as a monolayer at concentration of 250 uM; assay type: functional; how it was run: as §1

Row | SMILES | inhibition at 100 µM [1] [%] | IC50 [2] [µM] | IC50 [3] [µM] | IC50 [4] [µM] | IC50 [5] [µM] | inhibition at 500 µM [6] [%] | inhibition at 50 µM [7] [%] | IC50 [8] [µM] | inhibition at 250 µM [9] [%]
1 | C(CNCC1CC1)CNCC1CCCC(CNCCCNCC2CC2)C1 (centres undefined) | 100 | > 100 | 81.5 | > 100 | 73 | – | – | – | –
2 | CC[C@H](C)CNCCCNCCCCCCCNCCCN | – | – | – | – | – | 87 | – | – | –
3 | CCNCCCNCCCNCCCNCC [BIS(ETHYL)NORSPERMINE] | – | > 100 | > 100 | > 100 | > 100 | – | – | – | –
4 | CCC(C)CNCCCNCCCCCCCNCCCNCC(C)CC (centres undefined) | – | 0.165 | 0.04 | – | 0.031 | – | 47 | – | –
5 | CCNCCCNCC1CCCC(N)CC1 (centres undefined) | – | – | > 100 | – | > 100 | – | – | 232 | –
6 | N[C@H]1C=CC(NCCCNCC2CC2)C1 (some centres undefined) | – | – | > 100 | – | > 100 | – | – | 204 | –
7 | CCNCCCNC1C=CC(N)CCC1 (centres undefined) | – | – | > 100 | – | > 100 | – | – | 36 | –
8 | CCNCCCNCCCCCCCNCCCNC[C@@H](C)CC | – | 0.79 | 0.38 | – | 0.31 | – | – | – | –
9 | COc1ccccc1CNCCCNCCCCCCCNCCCNCc1ccccc1OC | – | 5.5 | 18.5 | 16.5 | 22 | – | 100 | – | –
10 | c1ccc(CNCCCNCC2CCCC(CNCCCNCc3ccccc3)C2)cc1 (centres undefined) | 86 | 56 | 4.15 | 5.1 | 4.05 | – | – | – | –
11 | c1ccc(-c2ccccc2CNCCCNCCCCCCCNCCCNCc2ccccc2-c2ccccc2)cc1 | – | 0.2 | 0.19 | 0.75 | 0.24 | – | – | 0.47 | –
12 | N[C@@H]1C=C[C@@H](NCCCNCC2CCCC(CNCCCN[C@H]3C=C[C@H](N)C3)C2)C1 (some centres undefined) | 100 | – | – | – | – | – | – | – | –
13 | N[C@H]1C=CC(NCCCNCC2CCCCCC2)CCC1 (some centres undefined) | 76 | – | – | – | – | – | – | – | –
14 | C1CCCC(CNCCCNCC2CCCC(CNCCCNCC3CCCCCC3)C2)CC1 (centres undefined) | 100 | 2.15 | 14 | 1.71 | 3.25 | – | – | – | –
15 | C(CNCC1CCC1)CNCC1CCCC(CNCCCNCC2CCC2)C1 (centres undefined) | – | – | – | – | – | – | – | – | 100
